Key:
Type in all cases: cell-based
GPR35 [1] = biological target: T1, GPR35 (Homo sapiens, UniProt Q9HC97); experiment: Tango β-arrestin translocation gene reporter assay in Tango GPR35-bla U2OS cells; conditions: for agonist type in Tango β-arrestin translocation assay: compared to zaprinast; for Tango assays % zaprinast: efficacy relative to zaprinast, Tango GPR35-bla U2OS cells
GPR35 [2] = biological target: T1, GPR35; conditions: HT29; for blockage of the compound-induced DMR by compound 17: compound 17 at 64 μM
GPR35 [3] = biological target: T1, GPR35; experiment: DMR agonist assay after shRNA knockdown of GPR35 in HT29; conditions: all compounds at 10 μM; n = 4; mock transfection as control
Method in brief: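 HT29 cells seeded at 5000/well on biosensor plates, 24 h at 37 °C, then transiently transfected (Effectene, 0.05 μg plasmid DNA) with GPR35 shRNA in GFP-expressing pGFP-V-RS vector or control plasmid. Medium was renewed next day. About 48 h post-transfection, cells were washed into HBSS (20 mM Hepes, pH 7.1) and equilibrated 1 h at 26 °C. Label-free DMR was recorded kinetically after a 2 min baseline and compound addition.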

GPR35 [4] = biological target: T1, GPR35; experiment: DMR agonist assay in HT-29 cells; conditions: for agonist type in DMR assay: compared to zaprinast; for fold decrease in potency relative to 16a: compared with compound 16a
GPR35 [5] = biological target: T1, GPR35; experiment: Receptor internalization assay in HT29; conditions: HT-29; 1 μM 16a, 10 μM 15a; 1 h at 37 °C
Method in brief: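 HT29 cells seeded at 10000/well on chamber slides, 24 h at 37 °C, then exposed to compound or matching DMSO for 1 h at 37 °C. Cells were fixed in 4% formaldehyde for 15 min and blocked/permeabilized for 2 h (goat serum, BSA, Triton X-100). Staining used anti-GPR35 T-14 (intracellular epitope, 1:500, 24 h), then Alexa Fluor 594 anti-goat (1:500, 1 h RT), with DAPI nuclei. Read by confocal imaging.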

GPR35 [6] = biological target: T1, GPR35; conditions: zaprinast 1 μM in DMSO treated cells; n = 90

T1 sequence (Q9HC97 whole entry): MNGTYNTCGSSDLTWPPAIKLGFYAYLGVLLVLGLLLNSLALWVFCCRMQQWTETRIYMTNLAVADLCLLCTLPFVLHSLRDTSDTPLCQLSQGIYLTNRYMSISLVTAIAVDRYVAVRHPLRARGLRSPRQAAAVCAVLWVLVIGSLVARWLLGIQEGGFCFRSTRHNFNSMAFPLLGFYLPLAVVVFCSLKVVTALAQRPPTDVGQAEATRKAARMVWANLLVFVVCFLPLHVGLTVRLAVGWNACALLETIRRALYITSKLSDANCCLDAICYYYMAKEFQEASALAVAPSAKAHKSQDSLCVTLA

Compound	response in Tango assay (GPR35 [1])	agonist type in Tango β-arrestin translocation assay (GPR35 [1])	blockage of the compound-induced DMR by compound 17 (GPR35 [2])	effect of shRNA knockdown of GPR35 on the compound-induced DMR (GPR35 [3])	further results
CC1=C(C#N)C(=C(C#N)C#N)OC1(C)c1ccc(F)cc1F (centres unmarked) [Compound 8, 2-(3-cyano-5-(2,4-difluorophenyl)-4,5-dimethylfuran-2(5H)-ylidene)malononitrile]	–	–	only partially suppressed	–	–
CC1=C(C#N)C(=C(C#N)C#N)OC1(C)c1ccc(Cl)c(Cl)c1 (centres unmarked) [Compound 1, 2-(3-cyano-5-(3,4-dichlorophenyl)-4,5-dimethylfuran-2(5H)-ylidene)malononitrile]	dose-dependent and saturable responses	partial agonist	–	significantly attenuated	agonist type in DMR assay (GPR35 [4]): full agonist
CC1=C(C#N)C(=C(C#N)C#N)OC12CCCCC2 [Compound 7, 2-(3-cyano-4-methyl-1-oxaspiro[4.5]dec-3-en-2-ylidene)malononitrile]	detectable responses	partial agonists	only partially suppressed	–	Tango assays % zaprinast (GPR35 [1]): weak
CCCCCCc1csc2cc(C(=O)O)sc12 [Compound 12, 6-Hexylthieno[3,2-b]thiophene-2-carboxylic Acid]	detectable responses	partial agonists	–	–	–
Cc1csc2c1sc1cc(C(=O)O)sc12 [Compound 13, 5-Methyldithieno[3,2-b:2′,3′-d]thiophene-2-carboxylic Acid]	detectable responses	partial agonists	only partially suppressed	significantly attenuated	–
CC1=C(C#N)C(=C(C#N)C#N)OC1(C)c1ccc(Cl)c(Cl)c1Cl (centres unmarked) [Compound 5, 2-(3-cyano-4,5-dimethyl-5-(2,3,4-trichlorophenyl)furan-2(5H)-ylidene)malononitrile]	–	–	only partially suppressed	–	fold decrease in potency to trigger DMR signal relative to 1 (GPR35 [4]; DMR EC50, compared with compound 1): 350 fold
CCCCCCc1c(C(=O)O)sc2ccsc12 [Compound 11, 3-Hexylthieno[3,2-b]thiophene-2-carboxylic Acid]	detectable responses	partial agonists	only partially suppressed	–	fold decrease in potency relative to 16a (GPR35 [4]; DMR EC50): about 54 fold
CCCOc1ccccc1-c1nc2[nH]nnc2c(=O)[nH]1 [zaprinast, reference compound]	–	–	–	significantly attenuated	Tango assays % zaprinast (GPR35 [1]): 100 ± 7%; zaprinast DMR amplitude in the desensitization step (positive control) (GPR35 [6]): 238 ± 25 pm; DMR assays % zaprinast (GPR35 [4]; efficacy relative to zaprinast, HT-29, DMR amplitude at 8 min post stimulation): 100 ± 5%; DMR amplitude, maximal response (GPR35 [4]; zaprinast 1 μM (saturating dose), about 8 min poststimulation, n = 32): 246 ± 11 pm
O=C(O)c1cc2sccc2s1 [Compound 10, Thieno[3,2-b]thiophene-2-carboxylic Acid]	detectable responses	partial agonists	–	–	fold decrease in potency relative to 16a (GPR35 [4]; DMR EC50): over 600 fold
COC(=O)c1cnn(-c2ccc(F)cc2F)c1/C=N/NC(=S)NC(C)(C)C [Compound 17, methyl-5-[(tert-butylcarbamothioylhydrazinylidene)methyl]-1-(2,4-difluorophenyl)-pyrazole-4-carboxylate, reference compound]	–	–	–	–	DMR agonist activity in HT-29 (GPR35 [4]): did not lead to any detectable DMR; blockage of the zaprinast DMR by compound 17 (GPR35 [2]; compound 17 at 64 μM (highest dose)): almost completely blocked
CC1=C(C#N)C(=C(C#N)C#N)OC1(C)C [Compound 9, 2-(3-Cyano-4,5,5-trimethylfuran-2(5H)-ylidene)malononitrile]	detectable responses	partial agonists	–	significantly attenuated	Tango assays % zaprinast (GPR35 [1]): weak
CC1=C(C#N)C(=C(C#N)C#N)OC1(c1ccccc1)C(F)(F)F (centres unmarked) [Compound 3, 2-(3-cyano-4-methyl-5-phenyl-5-(trifluoromethyl)furan-2(5H)-ylidene)malononitrile]	dose-dependent and saturable responses	partial agonists	–	–	–
CCOC(=O)c1sc2c(Br)csc2c1C [Compound 15a, Ethyl 6-Bromo-3-methylthieno[3,2-b]thiophene-2-carboxylate]	–	–	–	–	internalization of endogenous GPR35 (GPR35 [5]): unable to trigger receptor internalization

More lines, main results first:

response in Tango assay (GPR35 [1])	agonist type in Tango β-arrestin translocation assay (GPR35 [1])	blockage of the compound-induced DMR by compound 17 (GPR35 [2])	effect of shRNA knockdown of GPR35 on the compound-induced DMR (GPR35 [3])	Compound	further results
detectable responses	partial agonists	–	–	CCCCCCCCc1c(C(=O)O)sc2c(Br)csc12 [Compound 16b, 6-Bromo-3-octylthieno[3,2-b]thiophene-2-carboxylic Acid]	–
dose-dependent and saturable responses	full agonist	–	significantly attenuated	Cc1c(C(=O)O)sc2c(Br)csc12 [Compound 16a, 6-Bromo-3-methylthieno[3,2-b]thiophene-2-carboxylic Acid]	internalization of endogenous GPR35 (GPR35 [5]): significant internalization; agonist type in DMR assay (GPR35 [4]): full agonist
dose-dependent and saturable responses	partial agonists	–	–	CCCCCCCCCCCc1c(C(=O)O)sc2c(Br)csc12 [Compound 16c, 6-Bromo-3-undecylthieno[3,2-b]thiophene-2-carboxylic Acid]	–
